# Hits are enriched below; roughly 1.8% of the tested compounds scored in any of these assays.
# EBI2 antag: EBI2 (human) antagonism; P32249; EBI2 beta-arrestin recruitment, luminescence, 7a,25-OHC stimulated; inhibition, % at 5 µM; hit rate 0.81% among 360,000; in the data active = inhibition above about 38%;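 note: enzyme fragment complementation signal reports receptor beta-arrestin coupling in cells; 0% = agonist plus DMSO wells and 100% = wells without agonist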
# CXCR6 inh: inhibitors of human CXCR6 receptor; CHO-K1 PathHunter CXCR6 beta-arrestin, luminescence; hit rate 0.36% among 360,000; inhibition, % at 20 µM; in the data active = inhibition above about 34%, passing the limit was not always enough;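 note: antagonist mode with CXCL16 agonist at 10 nM final; 0% = 10 nM CXCL16 with DMSO and 100% = unstimulated wells without agonist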
# Target sequence (O00574 whole entry, looked up): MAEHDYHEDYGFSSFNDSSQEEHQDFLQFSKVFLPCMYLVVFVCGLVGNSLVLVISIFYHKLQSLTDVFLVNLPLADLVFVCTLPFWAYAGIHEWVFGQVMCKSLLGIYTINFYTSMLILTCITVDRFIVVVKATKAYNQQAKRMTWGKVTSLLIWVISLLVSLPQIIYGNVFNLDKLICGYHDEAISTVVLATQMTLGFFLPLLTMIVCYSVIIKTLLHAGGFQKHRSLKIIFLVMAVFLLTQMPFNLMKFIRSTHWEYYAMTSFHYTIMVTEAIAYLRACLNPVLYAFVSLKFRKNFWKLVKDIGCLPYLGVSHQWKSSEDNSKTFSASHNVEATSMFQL
# Beta2AR agonist: human beta-2 adrenergic receptor agonism by FAP; P07550; Am2.2-beta2AR cells, FAP receptor internalization, flow cytometry; response, % (no concentration beside the values); hit rate 0.43% among 340,000;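 active = response above a set limit, near 3 SD of response in nonfluorescent compounds, cut at about 42% in these data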
# APJ antagonist: blocks the human apelin receptor APJ | CHO-K1 APJ beta-arrestin complementation, luminescence | inhibition, % at 20 µM | hit rate 0.32% among 330,000;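 active = inhibition above about 40% at 20 µM, limit read from the data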;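 note: cells challenged with 10 nM apelin-13 agonist together with compound; plate controls were apelin-13 plus DMSO wells for no effect and DMSO wells lacking apelin-13 for full effect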
# APJ ag: APJ receptor agonism | CHO-K1 APJ PathHunter beta-arrestin, luminescence; 0% DMSO wells, 100% apelin | activation, % at 20 µM | hit rate 0.11% among 330,000 | AID 2520;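 active = activation more than six SD over the plate average, tested at 20 µM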;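 note: 0% = DMSO alone and 100% = apelin-13 at 10 nM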
#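 Test system – PathHunter CHO-K1 APJ (AGTRL-1) beta-arrestin reporter cells · Input – 1000 cells/well · Compound – single test compound dose, 20 µM final, 1% DMSO · Times – compound stimulation 90 min at 25 °C, detection 60 min · Technique – beta-gal luminescence · Read-out basis – APJ–arrestin association signal · Control set – negative DMSO alone, positive Apelin-13 at 10 nM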
# CCR6 antag: blocks CCL20-driven beta-arrestin recruitment at human CCR6. P51684. CHO-K1 CCR6 PathHunter beta-arrestin, luminescence, CCL20-stimulated. AID 493098. hit rate 0.49% among 340,000. inhibition, % at 20 µM;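 active = compounds whose inhibition of the agonist-driven luminescence signal at 20 µM reaches about 50%, limit read from the data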;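 note: cells stimulated with CCL20 at 14 nM final; plate controls were DMSO with CCL20 for no effect and DMSO without agonist for full effect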
# Active calls of the source: *; x = no result given.
SMILES,EBI2 antag,CXCR6 inh,Beta2AR agonist,APJ antagonist,APJ ag,CCR6 antag
CCCCCOc1ccc(C(=O)CCC(=O)NC(C)c2ccc(S(N)(=O)=O)cc2)cc1 (configuration not stated),-1,-4,-6,4,-1,4
O=S(=O)(O)c1cc(O)c(N=Nc2ccc(O)cc2O)c2ccccc12,3,39*,3,x,x,62*
CC1=NOC(=O)/C1=C\c1ccc(-c2ccc(Cl)cc2Cl)o1,-26,29,99*,-28,35*,32
O=C(N/N=C/C(Br)=C\c1ccccc1)c1cccs1,4,-7,2,-7,3,11
COc1ccc(C(=O)Nc2ccc(C(=O)Nc3cccnc3)cc2)cc1,-7,-13,54*,18,-2,10
COc1ccc(/C=C(\NC(=O)c2ccco2)C(=O)N2CCOCC2)cc1,3,0,-5,21,-3,3
O=C(c1[nH]c(C(F)(F)F)nc1-c1ccccc1)N1CCN(c2c(Cl)cncc2Cl)CC1,2,9,x,x,x,x
O=C(N/N=C/c1ccccc1)c1ccc(N2CCCC2=O)cc1,5,-4,64*,-3,4,2
Cn1ccnc1Sc1cc(NCCCO)c([N+](=O)[O-])c2nonc12,-17,40,46*,38,-3,23
Cc1ccc(C(=O)N2CCN(c3cccc(Cl)c3)CC2)cc1C,4,1,0,11,-1,6
O=C(/C(=C\c1ccccc1)c1nc2ccccc2[nH]1)c1ccc(Cl)cc1,48*,8,15,8,4,19
COc1ccc(C2=C(N)c3ccccc3C2=O)cc1,-4,8,-16,12,0,19
COc1ccc(C2=Nc3ccccc3N(C(=O)c3cccnc3)C2C(=O)NC(C)(C)C)cc1 (configuration not stated),4,x,x,x,x,x
COc1cccc(C(CNc2ccc(S(=O)(=O)N3CCN(C)CC3)cc2[N+](=O)[O-])N(C)C)c1 (configuration not stated),3,14,-2,18,-5,12
Cc1c([N+](=O)[O-])cc(N2C(=O)C=CC2=O)cc1[N+](=O)[O-],0,52*,1,x,x,x
COc1ccccc1CNC(=O)COC(=O)c1cc(-c2ccco2)nc2ccccc12,-3,17,0,16,-5,50*
COc1ccc(Nc2oc(COc3ccc(C)cc3)nc2C#N)cc1,42,0,-4,-11,-1,19
CC1=C(C(=O)N2CCCCCC2)CC(CC(=O)NC(c2ccccc2)c2ccccc2)C(=O)N1Cc1ccccc1 (configuration not stated),12,10,x,x,x,x
Cc1ccc(C2CC(=O)C(C=NCCN3CCN(C(=S)Nc4ccc(F)cc4)CC3)=C(O)C2)cc1 (configuration not stated),6,8,2,-16,-2,1
CC1C(=O)CC2C3(C)CCC2(C(C)C(=O)O)C(=O)C13 (configuration not stated),-1,-1,x,x,x,x
Cc1nc(C(F)(F)F)ccc1C(=O)N1CCC(C)(C(=O)O)C1 (configuration not stated),-8,3,x,x,x,x
Cn1cc(C(=O)c2ccc(Cl)cc2Cl)cc1C(=O)N/N=C(\N)COc1ccc(F)cc1,1,-6,4,-10,-3,-11
COc1ccc(NC(=O)c2cc(-c3ccc(C)o3)nc3ccccc23)c(OC)c1,-14,10,14,15,-1,5
Cc1ccc(C(CCN(Cc2ccccc2)C(=O)c2ccco2)c2ccco2)cc1 (configuration not stated),-1,16,18,0,-1,52*
c1ccc(-c2sc3ccccc3c2-c2ccc(OCCN3CCCC3)cc2)cc1,-15,-12,68*,-6,2,26
SMILES,EBI2 antag,CXCR6 inh,Beta2AR agonist,APJ antagonist,APJ ag,CCR6 antag
Cc1cc(NS(=O)(=O)c2ccc(NC(=S)NC(=O)c3ccc(Cl)cc3Cl)cc2)no1,10,9,6,30,0,52*
COc1ccc(/C=C\C(=O)O[C@@H]2C(O)C(O[C@@H]3OC(C)[C@H](O[C@@H]4OCC(O[C@H]5O[C@H](CO)[C@@H](O)C(O)C5O)C(O)C4O)C(O)C3O)[C@H](OC(=O)[C@]34CCC(C)(C)C[C@@H]3C3=CCC5[C@@]6(C)CC(O)C(O[C@@H]7OC(CO)C(O)[C@H](O)[C@H]7O)[C@@](C)(C(=O)O)C6CC[C@@]5(C)[C@]3(CO)CC4)O[C@H]2C)cc1 (some centres not stated),-8,-11,-2,-12,0,-14
CN(C)S(=O)(=O)c1ccc(Nc2ccc(-c3ccc4c(c3)OCCO4)nn2)cc1,30,2,0,2,4,2
C=C(C)C(=O)Oc1ccc(N=Nc2ccc(C)cc2)ccc1=O,-6,65*,x,x,x,92*
COc1ccccc1/C=C/C(=O)NC(=S)N1CCN(C)CC1,-1,7,-1,8,-2,-4
CCOc1ccc(C(=O)NC(=S)Nc2ccc(NC(=O)CC)cc2)cc1[N+](=O)[O-],6,18,-7,22,-1,56*
CCCn1nnc(NC(=S)NC(=O)c2ccc(-c3ccc(Br)cc3)o2)n1,8,31,7,14,-9,59*
Cc1cccc(OCC(=O)NCC(=O)N/N=C/c2cc(Br)cc(Br)c2O)c1,-1,45*,9,22,-3,10
O=c1[nH]c2ccccc2nc1/C=C/c1ccc(F)cc1,7,3,-7,1,-1,-4
C(=C\c1ccccc1)/CN1CCN(C(c2cccs2)c2nnnn2Cc2ccccc2)CC1 (configuration not stated),33,4,x,x,x,x
O=S(=O)(c1ccc2nc(N3CCN(c4ccc(F)cc4)CC3)ccc2c1)N1CCCCC1,19,5,2,13,-7,13
CON(C)C(=O)C[C@@H]1C[C@H](OC(=O)c2ccc([N+](=O)[O-])cc2)CN1C(=O)OC(C)(C)C,-11,0,-13,-20,0,-10
CC(C)COc1cccc(-c2cc(C(=O)N/N=C/c3ccncc3)c3ccccc3n2)c1,10,0,51*,-13,14,0
CCc1nc2ccc(C(=O)NCCCn3ccnc3)cn2c1N(C)C(=O)c1cccc(OC)c1,-7,1,x,x,x,x
O=C(N/N=C/c1ccc(Cl)cc1Cl)c1ccc2nc[nH]c2c1,-17,-6,-5,-9,-2,8
O=c1ccc2c(o1)/C(=C/C=C(Cl)Cl)CCC2,2,-7,53*,10,-3,-3
O=C1C=CC(=O)N1c1ccc(OC(F)F)cc1,7,103*,-389,x,x,x
O=C(CC1SC(=Nc2ccc(OC(F)F)cc2)N(CCC2=CCCCC2)C1=O)Nc1ccccc1F (configuration not stated),36,-3,3,-6,-1,1
O=C(NCCOc1ccccc1)c1cc([N+](=O)[O-])ccc1N1CCOCC1,59*,6,-4,-38,-2,15
Cc1ccc(C2=NOC(=O)/C2=C\C=C\c2ccccc2)cc1,36,48*,10,x,x,25
CCOc1ccc(C(=O)NC(=S)Nc2ccccc2N2CCCCC2)cc1[N+](=O)[O-],15,12,0,21,0,23
